Laboratory results taken from article PMC5625166 (Pharmacology Research & Perspectives, 2017).
Like-named read-outs stand apart in the source and are kept apart here.

Columns and labels:
CYP2E1 [1] = target: CYP2E1 (Homo sapiens, UniProt P05181); assay: CYP2E1 inhibition assay; type: biochemical; conditions: for inhibition at 1 h: CYP2E1 baculosomes, pH 7.4, probe para-nitrophenol (p-NP); for inhibition at saturating substrate concentration: in words; for Inhibition type: p-NP 5-100 μmol/L, inhibitor 5-200 μmol/L, goodness-of-fit
Method in brief: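 p-NP hydroxylation by CYP2E1 baculosomes (2 pmol/μL) in 50 mmol/L potassium phosphate, pH 7.4. p-NP at 5–100 μmol/L (five levels) and inhibitor at 5–200 μmol/L (six levels). Pre-incubated 5 min at 37°C, then NADPH added (26 mmol/L) and run 1 h at 37°C. Stopped with TCA, neutralized with NaOH, absorbance read at 535 nm. Activity normalized to vehicle. IC50, Km/Vmax and Ki/inhibition type fitted by nonlinear regression; four replicates.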

CYP2E1 [2] = conditions: acetone-induced rat microsome; ref Brady et al. 1991; cited from earlier work
[3] = Preliminary toxicity / cell death of DAS analogs; type: cell-based; conditions: 200 μmol/L, 6 days of treatment, unpublished
[4] = K i, noncompetitive inhibition, mean ± SE, four replicates
[5] = K i, uncompetitive inhibition, mean ± SE, four replicates
[6] = 100 μmol/L p-NP, mean ± SE, four replicates
[7] = competitive inhibition, mean ± SE, four replicates

Sequence of CYP2E1 (Homo sapiens, UniProt P05181) (P05181 whole entry): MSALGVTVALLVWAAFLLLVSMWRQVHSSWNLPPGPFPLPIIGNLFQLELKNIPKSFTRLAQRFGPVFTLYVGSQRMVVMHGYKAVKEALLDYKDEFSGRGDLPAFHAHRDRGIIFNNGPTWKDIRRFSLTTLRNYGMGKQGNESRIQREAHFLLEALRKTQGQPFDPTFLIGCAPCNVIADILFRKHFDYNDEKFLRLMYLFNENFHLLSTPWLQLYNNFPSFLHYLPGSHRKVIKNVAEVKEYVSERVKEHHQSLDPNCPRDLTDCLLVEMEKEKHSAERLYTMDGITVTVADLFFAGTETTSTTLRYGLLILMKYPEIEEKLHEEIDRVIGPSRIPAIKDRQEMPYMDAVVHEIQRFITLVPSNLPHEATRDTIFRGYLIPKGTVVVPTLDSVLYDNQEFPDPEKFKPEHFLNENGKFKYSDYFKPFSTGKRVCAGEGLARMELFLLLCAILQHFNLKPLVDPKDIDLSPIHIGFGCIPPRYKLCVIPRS

IC50 (CYP2E1 [1]) | inhibition at 1 h (CYP2E1 [1]) | Ki (CYP2E1 [1]; [4]) | Ki (CYP2E1 [1]; [5]) | Maximal inhibition (%) (CYP2E1 [1]) | IC50 (CYP2E1 [1]; [6]) | IC50 (CYP2E1 [1]; 100 μmol/L p-NP, mean ± SE, four replicates, listed as AMS) | Ki (CYP2E1 [1]; [7]) | inhibition at saturating substrate concentration (CYP2E1 [1]) | Inhibition type (CYP2E1 [1]) | Ki (CYP2E1 [1]; K i, competitive inhibition, mean ± SE, four replicates) | Inhibition type (CYP2E1 [1]; listed as DAS) | SMILES | Inhibition type (CYP2E1 [2]) | toxicity [3]
43.7 ± 1.4 µM | 71% | 34.1 ± 3.3 µM | 19.3 ± 2.3 µM | – | – | – | – | – | – | – | – | C=CCOCCN [2‐(prop‐2‐en‐1‐yloxy) ethan‐1‐amine] | – | –
91.4 ± 1.6 µM | 20% | 363 ± 64 µM | 246 ± 47 µM | – | – | – | – | – | – | – | – | C=CCOCC(N)=O [2‐prop‐2‐enoxyacetamide (PEXA), 2‐prop‐2‐enoxyacetamide] | – | –
74.7 ± 1.2 µM | 75% | ~10.5 µM | ~7.3 µM | – | – | – | – | – | – | – | – | C=CCCCCN [5‐hexen‐1‐amine (5, 1 HA), 5‐hexen‐1‐amine] | – | –
– | – | – | – | 100% | 11.4 ± 1.1 µM | 11.4 ± 1.1 µM | 4.4 ± 0.9 µM | complete inhibition | Competitive | – | – | C=CCSC [Allyl methyl sulfide (AMS), allyl methyl sulfide] | – | –
17.3 ± 1.1 µM | 97% | – | – | – | – | – | – | – | Competitive | 6.3 ± 1 µM | competitive inhibition kinetics | C=CCSCC=C [Diallyl sulfide (DAS), Diallyl sulfide, reference compound] | competitive inhibition | –
– | – | – | – | 98% | 19.4 ± 1.1 µM | – | 7.7 ± 1.2 µM | complete inhibition | Competitive | – | – | c1ccsc1 [Thiophene (TP), thiophene] | – | did not show any significant toxicities
